Test results reported in publication PMC10009879 (RSC Advances, 2023).
In brackets after ≈: the same amount, converted by molar mass.

What was measured:
[1] = tested on: α-glucosidase; assay: Screening of α-glucosidase inhibitory activity; format: biochemical, Saccharomyces cerevisiae; conditions: times better than acarbose
[2] = tested on: α-glucosidase; assay: α-Glucosidase inhibition type and inhibition constants by Lineweaver–Burk plots; format: biochemical, Saccharomyces cerevisiae
Procedure, shortened: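 Yeast (Saccharomyces cerevisiae) α-glucosidase with 4-nitrophenyl […]-D-glucopyranoside (pNPG) as substrate. The test compound was run at 0, 1.98, 3.97 and 7.93 μM, each in three replicates. Inhibition type was assigned from Lineweaver–Burk plots using a modified published method. Ki (free enzyme) and K′i (enzyme–substrate complex) were derived from the same data.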

[3] = tested on: α-glucosidase; conditions: cited from earlier work
[4] = biological target: α-glucosidase; conditions: previous study; ref Zhang et al., 23; cited from earlier work
[5] = tested on: STZ-induced diabetic rats; conditions: cited from earlier work
[6] = biological target: yeast α-glucosidase; conditions: in vitro; cited from earlier work
[7] = tested on: mice fed a high fat and high sucrose diet; conditions: cited from earlier work

## O=c1c(O)c(-c2ccc(O)c(O)c2)oc2c(Br)c(O)cc(O)c12 [Compound 5a, 8-Bromoquercetin]
[1]
  α-glucosidase inhibition relative to the standard drug acarbose: thirty-seven times better
[2]; Lineweaver–Burk plots, 0, 1.98, 3.97, 7.93 μM
  type of α-glucosidase inhibition: mixed mode inhibitor
[2]; read-out: inhibition constant binding with the free enzyme (Ki), secondary plot
  Ki: 5.58 ± 0.35 µM
[2]; secondary plot
  inhibition constant binding with the enzyme–substrate complex (K′i): 10.33 ± 0.85 µM

## O=c1c(O)c(-c2ccc(O)cc2)oc2cc(O)cc(O)c12 [Compound 3, kaempferol]
[3]
  α-glucosidase inhibition: ~95.1%

## C[C@@H]1O[C@@H](Oc2c(-c3ccc(O)c(O)c3)oc3cc(O)cc(O)c3c2=O)[C@H](O)[C@H](O)[C@H]1O [Compound 6, quercitrin]
[4]
  IC50 α-glucosidase inhibition: 215 ± 4 mg/L (≈ 480 µM)

## O=c1c(O)c(-c2cc(O)c(O)c(O)c2)oc2cc(O)cc(O)c12 [myricetin]
[5]
  effect on fasting blood glucose level: cut down the fasting blood glucose level
[6]
  IC50 yeast α-glucosidase: 5 mg/L (≈ 15.7 µM)
[7]
  effect on fasting blood glucose level: cut down the fasting blood glucose level
